One data set has as its system MCF7. As to the kind of experiment: Cytotoxicity against human MCF7 cells assessed as reduction in cell viability measured after 72 hrs by SRB assay. The following applies: MCF7, 72 h. The class given is functional, cell-based.
For a further data set, the system named is HeLa. As to the kind of experiment: Cytotoxicity against human HeLa cells assessed as reduction in cell viability measured after 72 hrs by SRB assay. The class given is functional, cell-based.
Another data set has as its system DU-145. As to the kind of experiment: Cytotoxicity against human DU145 cells assessed as reduction in cell viability measured after 72 hrs by SRB assay. The note with it: DU-145, 72 h. The class given is functional, cell-based. (In general: Sulforhodamine B stains cellular protein and so reports cell mass.)
In the next data set the test system is PC-3. As to the kind of experiment: Cytotoxicity against human PC3 cells assessed as reduction in cell viability measured after 72 hrs by SRB assay. The class given is functional, cell-based. The note with it: PC-3, 72 h.
In a further data set the test system is MDA-MB-231. As to the kind of experiment: Cytotoxicity against human MDA-MB-231 cells assessed as reduction in cell viability measured after 72 hrs by SRB assay. The class given is functional, cell-based. The note with it: MDA-MB-231, 72 h.
The subject of another data set is HT-29. As to the kind of experiment: Cytotoxicity against human HT-29 cells assessed as reduction in cell viability measured after 72 hrs by SRB assay. The class given is functional, cell-based. The following applies: HT-29, 72 h.
A short description of data set [1]: Toxicity in 24 hrs post fertilized zebrafish embryo assessed as developmental delay at 50 uM measured after 24 hrs by microscopic analysis. Also on record: species or system Danio rerio. The note with it: in vivo. The essentials:
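Embryos raised at 28 °C to 24 hpf, then exposed to 50 μM in 1% DMSO in water (vehicle control) for 24 h; larvae examined and photographed by light microscopy for developmental morphology.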

The text below walks through data of ChEMBL document CHEMBL4334445, “Caspase-Dependent Apoptosis in Prostate Cancer Cells and Zebrafish by Corchorusoside C from Streptocaulon juventas” (J Nat Prod, 2019).

As for `Cc1c2ccncc2c(C)c2c1[nH]c1ccccc12` [ELLIPTECINE], the IC50 – broadly, the concentration needed to halve the response being measured – with MCF7 was found to be 800 nM.

As to `CC(=O)O[C@H]1C(=O)[C@@]2(C)[C@H]([C@H](OC(=O)c3ccccc3)[C@]3(O)C[C@H](OC(=O)[C@H](O)[C@@H](NC(=O)c4ccccc4)c4ccccc4)C(C)=C1C3(C)C)[C@]1(OC(C)=O)CO[C@@H]1C[C@@H]2O` [PACLITAXEL], the IC50 in the data set with HeLa turned out to be 5 nM; in the data set on DU-145, 4 nM; with PC-3, 170 nM; in the data set with MDA-MB-231, 100 nM; in the data set on HT-29, 2 nM.

In the case of `C[C@@H]1C[C@@H]([C@H](O)CC2CC(=O)NC(=O)C2)C(=O)[C@@H](C)C1` [CYCLOHEXIMIDE], in data set [1], the Activity result is listed as “Toxic”.
